# Assay outcomes: PubChem BioAssay, several laboratories
# Rows were chosen to be rich in hits. Some 2.2% of all compounds tested hit in one or more screens of this group.
# DDE Tn6 FP inh = inhibitors of Tn6 peptide binding to human fibrin DD(E). P02675. Fibrin DD(E) TRITC-Tn6 fluorescence polarization displacement. inhibition, % at 8.3 µM. actives 0.21% (n = 370,000);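 active means inhibition above a per-campaign cutoff: mean of compounds within control limits plus 3 SD, cut at about 15% in these data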;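 further: 0% = median of all compound wells on the plate and 100% = blocking peptide control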
# Target sequence (P02675 whole entry, looked up): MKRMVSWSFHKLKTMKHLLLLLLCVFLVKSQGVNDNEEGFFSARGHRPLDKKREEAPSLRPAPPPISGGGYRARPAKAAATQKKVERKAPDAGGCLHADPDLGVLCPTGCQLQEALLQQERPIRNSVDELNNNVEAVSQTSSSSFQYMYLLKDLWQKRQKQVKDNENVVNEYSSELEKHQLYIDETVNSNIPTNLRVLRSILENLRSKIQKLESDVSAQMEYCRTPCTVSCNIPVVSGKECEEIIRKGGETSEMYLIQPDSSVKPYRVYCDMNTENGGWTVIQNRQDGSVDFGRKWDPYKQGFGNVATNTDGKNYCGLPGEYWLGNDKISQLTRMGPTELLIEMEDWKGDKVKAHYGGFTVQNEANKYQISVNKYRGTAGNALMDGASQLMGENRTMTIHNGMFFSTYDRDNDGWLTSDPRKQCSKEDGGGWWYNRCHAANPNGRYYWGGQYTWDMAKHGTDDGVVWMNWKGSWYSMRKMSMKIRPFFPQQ
# SKN-1 inh = inhibitors of C. elegans SKN-1. C. elegans VP596 Pgst-4::GFP/RFP ratio, acrylamide-induced, 24 h. inhibition, % at 21.8 µM. actives 0.49% (n = 360,000);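 active means interference check ratio from 0.5 to 1.5 plus GFP to RFP signal ratio inhibition reaching or exceeding a fixed threshold, cut at about 30% in these data, passing the limit was not always enough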
# DDE Tn7 FP inh = disrupts Tn7 cyclic peptide binding to fibrin D-Dimer-E complex. P02675. FP displacement of FITC-Tn7 peptide from fibrin DD(E); 0% = median of compound wells per plate. inhibition, % at 8.3 µM. actives 0.13% (n = 370,000);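 active means inhibition above the mean of compounds falling within the control limits plus 3 SD of them, cut at about 14% in these data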;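 further: 0% = plate median of compound wells and 100% = 10 µM Aha-Tn7 peptide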
#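 Also added: labelled Tn7 tracer, 0.1 µM; Assay system: human fibrin DD(E) protein; Amount: 2 µM fibrin DD(E); Schedule: 10 min compound pre-incubation, 3 h probe incubation at room temperature; Repeats: one replicate per compound; Read-out basis: percent inhibition; Measured by: fluorescence polarization of the labelled Tn7 tracer.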
# proKLK7 act = activators of human kallikrein-7 zymogen; activation, % at 7 µM; actives 0.9% (n = 370,000); purified proKLK7, EDANS-DABCYL substrate fluorescence; 100% is mature enzyme control, 0% vehicle; P49862;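 active means activation above the mean of all tested compounds plus 3 SD, computed per campaign excluding outliers beyond control limits, cut at about 13% in these data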
# Neddyl block = blocks human cullin neddylation; actives 0.58% (n = 360,000); P61081+Q13564; calls only at 25 µM; TR-FRET cullin neddylation, biochemical; in the data active means inhibition above about 36%
# MT1-MMP act inh = inhibitors of human MT1-MMP activation; HT1080 RFP-PRO-GFP cells, GFP/RFP ratio fluorescence, overnight; percent of plate control window, DMSO zero; GFP/RFP ratio change, % at 20 µM; actives 0.061% (n = 360,000); AID 651647;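 active means GFP/RFP ratio change of at least 30% with cell ATP level not reduced by more than half and red fluorescence within 50% of control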
#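 system = RFP-PRO-GFP reporter HT1080 cells | dosing = 20 µM single dose, 1% DMSO | timing = overnight cell settling, then overnight compound exposure, 37 °C, 5% CO2 | read-out basis = GFP/RFP fluorescence ratio | controls = DMSO and RFP-L50D-GFP cell wells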
# Neddyl conf = cullin neddylation inhibition, confirmation | actives 13% (n = 1,800) | calls only at 25 µM | TR-FRET cullin neddylation biochemical assay | shares compounds with Neddyl block; in the data active means inhibition above about 40%;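 further: neddylation substrate is the cullin 1 ring ligase complex with SKP2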
# * marks the source's active call; other numbers are inactive results; i = inactive; / = not tested or not shown; + = active, no number.
SMILES,DDE Tn6 FP inh,SKN-1 inh,DDE Tn7 FP inh,proKLK7 act,Neddyl block,MT1-MMP act inh,Neddyl conf
CC12CCC(C(=O)Nc3ccccc3)(C/C1=N\O)C2(C)C (stereo unspecified),6.0,-33.3,4.1,-0.6,i,-1.2,/
O=C1c2ccccc2C(=O)c2c(NCc3cccnc3)cccc21,6.1,42.8*,0.6,-0.6,i,28.2,/
O=C(COC(=O)/C=C/c1ccc(Cl)cc1)NC1CC1,8.1,0.8,-3.8,-0.4,i,-1.3,/
CCOC(=O)c1ccc(NC(=O)N2CCCCC2)cc1,/,-7.8,/,/,i,0.7,/
COc1cccc2cc(-c3cn4cccc(C)c4n3)c(=O)oc12,10.1,-5.3,-1.1,0.8,+,3.6,i
O=C(c1nc2nc(-c3ccc(Cl)cc3)cc(C(F)(F)F)n2n1)N1CCOCC1,-4.1,1.1,-7.8,1.9,+,4.4,i
O=C(Nc1cccnc1Cl)c1cc(-c2cccc(O)c2)on1,-1.4,15.4,-5.3,-0.8,+,-2.4,+
Cc1ccc(-c2cc3nc(C)cc(C)n3n2)cc1,-5.2,23.4,-7.0,0.2,+,7.6,i
COc1ccc(/C=C\c2cc(OC)c(OC)cc2CC[N+](C)(C)C)cc1OC,-5.0,3.0,-1.6,0.7,+,0.1,i
NNC(=O)c1oc2nc(-c3ccccc3)cc(-c3ccccc3)c2c1N,-16.2,22.8,-4.5,-3.8,+,-32.0,i
COc1ccc(/C=N/NC(=O)c2ccncc2)c(OC)c1,13.8,2.7,1.9,-2.2,i,0.4,/
FC(F)(F)c1cc(-c2cccs2)nc(-n2cc(Br)cn2)n1,-4.3,45.2*,-9.6,-0.7,i,0.1,/
CCOC(=O)C1=C(C)OC(=Cc2ccccc2)C1=O,-1.8,19.6,-2.4,1.5,i,-12.8,/
CSCCC(NC(=O)c1ccccc1)C(=O)OCC(=O)N(C)CCC#N (stereo unspecified),3.4,-1.4,3.0,0.4,i,0.2,/
COc1cccc(CNC(=O)COc2cccc3c2OC(C)(C)C3)c1,2.7,2.1,7.7,0.1,i,3.1,/
O=C(Nc1cccc(Cl)c1)N1CCOCC1,-0.3,-1.1,2.3,0.4,i,1.9,/
C#Cc1ccc(CN2CCC(Oc3ccc(C(=O)NCc4ccccn4)cc3)CC2)cc1,8.8,-25.3,-0.6,0.4,i,4.2,/
CCCCN(CC)CCCNC(=O)c1cc2c(-c3ccc(OC)c(OC)c3)nn(C)c2s1,-6.7,8.2,-4.8,0.2,+,8.8,i
O=c1c2ccccc2oc2ccc(Oc3ccccc3)cc12,-0.8,41.3*,6.6,0.8,i,4.6,/
Cc1ccc(Cl)cc1NC(=O)C(=O)N/N=C/c1ccc2c(c1)OCO2,0.8,-1.6,-7.0,-0.1,+,2.6,i
N=C(N)SCc1cn(-c2ccccc2)nc1-c1ccc(Br)cc1,-5.8,-6.7,-5.5,0.4,i,-25.4,/
O=C(COc1ccc(/C=N/NC(=O)c2ccc(O)cc2)cc1)Nc1cccc([N+](=O)[O-])c1,-3.0,-6.7,10.0,0.4,i,1.3,/
O=C(O)c1ccc(CSc2nnc(-c3ccco3)o2)cc1,2.4,11.9,1.4,-0.8,i,0.8,/
O=C(CNS(=O)(=O)c1ccccc1)N1CCN(c2ncccn2)CC1,-4.9,/,-7.7,0.1,/,/,/
CCN1CCN(c2cc(C)c3cc(NC(=S)N4CCCCC4)ccc3n2)CC1,-5.9,37.5*,-3.0,12.1,i,2.1,/
SMILES,DDE Tn6 FP inh,SKN-1 inh,DDE Tn7 FP inh,proKLK7 act,Neddyl block,MT1-MMP act inh,Neddyl conf
COc1ccc(C#Cc2cnc3c(c2)C(=O)N([C@H](C)CO)C[C@H](C)[C@@H](CN(C)C(=O)Nc2cccc(OC)c2)O3)cc1,4.5,4.3,6.3,0.5,i,-0.7,/
O=C(NCc1ccco1)c1cnn2c(C(F)F)cc(-c3ccccc3)nc12,6.2,-6.2,0.7,-0.6,/,6.8,/
COc1ccc2[nH]c(C(=O)O)c(NS(=O)(=O)c3ccc(OC)c(OC)c3)c2c1,6.0,-18.4,5.4,1.4,+,-1.5,+
O=C(NCc1ccccc1)Nc1cccn(Cc2c(F)cccc2Cl)c1=O,0.6,-4.0,-1.2,-0.2,i,-2.6,/
CC(NC(=O)c1ccc(NC(=O)CC2SC(N3CCCC3)=NC2=O)cc1)c1ccccc1 (stereo unspecified),-3.1,-3.0,-3.2,0.5,i,-2.5,/
COc1cc(NC(=O)CSc2nc3[nH]ncc3c(=O)n2-c2ccccc2C)cc(OC)c1OC,-3.5,4.5,-0.6,-0.6,i,0.7,/
CC1CCc2[nH]c3ccc(C(=O)O)cc3c2C1 (stereo unspecified),5.3,5.0,-5.7,1.4,i,1.3,/
Cc1cccn2c(=O)c3cc(C(=O)NCc4ccc(F)cc4)c(=N)n(CC4CCCO4)c3nc12 (stereo unspecified),-4.4,-10.6,1.1,-4.5,i,-2.4,/
COc1ccc(C(=O)Nc2nc3ccccc3[nH]2)cc1OC,4.3,15.3,-2.4,0.1,i,8.9,/
COc1cc(CC(=O)OCC(=O)NCc2ccc(C)cc2)cc(OC)c1OC,0.8,6.8,-2.9,-0.2,i,0.5,/
O=C(N/N=C/c1c(O)n(-c2ccccc2Cl)c(=O)c2ccccc12)C1COc2ccccc2O1 (stereo unspecified),/,3.6,/,/,+,-5.3,i
O=C(CCc1nc(-c2cccs2)no1)Nc1cnc2ccccc2c1,-2.7,-10.9,-3.0,-0.3,i,0.7,/
Cc1ccc(-n2nc3ccc(N)cc3n2)cc1,-7.8,18.0,-5.2,35.2*,/,2.4,/
CCOc1ccc(N2C(=O)c3ccccc3NC2(C)CC)cc1 (stereo unspecified),-5.1,-0.2,3.4,8.0,i,4.3,/
CC1(C)C(O)=C(c2nc3ccccc3[nH]2)C(=N)N1c1ccccc1,9.4,-10.7,1.7,-1.4,+,/,/
CCOC(=O)c1[nH]c2ccccc2c1NC(=S)Nc1cc(C)ccc1C,-0.2,12.0,-8.3,-1.5,i,-1.8,/
Cc1ccc2[nH]c(=O)c(C3=NN(C(=O)CCC(=O)O)C(c4cccs4)C3)c(-c3ccccc3)c2c1 (stereo unspecified),0.1,13.6,-3.3,2.3,+,0.1,i
CCCCCCc1c(C)[nH]c2nc3ccccc3n2c1=O,-4.6,-0.4,4.0,-0.5,i,-1.3,/
COc1ccc(N(Cc2ccccc2)S(=O)(=O)c2cccc(C(=O)Nc3ccccn3)c2)cc1,-4.5,-2.3,-3.4,0.4,i,-1.2,/
